In the library only some 2.5% were active in any assay of this set; here they are far more common.
ABHD5 PLIN5 PPI: ABHD5-PLIN5 protein interaction inhibition | AID 602281 | 0.78% of 360,000 active | Split G. princeps luciferase complementation, luminescence, 4 h | inhibition, % at 4 µM;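 active means inhibition above the mean inhibition across every tested compound plus 3 SD, cut at about 22% in these data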;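 further: 0% = DMSO only wells and the 100% control is not disclosed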
UHRF1 binding: blocks human UHRF1 binding to methylated DNA; AID 687016; inhibition, % at 4.4 µM; UHRF1 binding to methylated oligo, TR-FRET; Q96T88; 0.75% of 370,000 active; in the data active means inhibition above about 21%;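 further: UHRF1 SRA domain binding a hemimethylated CpG hairpin DNA probe; 0% = median of test compound wells and 100% = reference inhibitor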
Target sequence (Q96T88 whole entry, looked up, the tested form may be a part): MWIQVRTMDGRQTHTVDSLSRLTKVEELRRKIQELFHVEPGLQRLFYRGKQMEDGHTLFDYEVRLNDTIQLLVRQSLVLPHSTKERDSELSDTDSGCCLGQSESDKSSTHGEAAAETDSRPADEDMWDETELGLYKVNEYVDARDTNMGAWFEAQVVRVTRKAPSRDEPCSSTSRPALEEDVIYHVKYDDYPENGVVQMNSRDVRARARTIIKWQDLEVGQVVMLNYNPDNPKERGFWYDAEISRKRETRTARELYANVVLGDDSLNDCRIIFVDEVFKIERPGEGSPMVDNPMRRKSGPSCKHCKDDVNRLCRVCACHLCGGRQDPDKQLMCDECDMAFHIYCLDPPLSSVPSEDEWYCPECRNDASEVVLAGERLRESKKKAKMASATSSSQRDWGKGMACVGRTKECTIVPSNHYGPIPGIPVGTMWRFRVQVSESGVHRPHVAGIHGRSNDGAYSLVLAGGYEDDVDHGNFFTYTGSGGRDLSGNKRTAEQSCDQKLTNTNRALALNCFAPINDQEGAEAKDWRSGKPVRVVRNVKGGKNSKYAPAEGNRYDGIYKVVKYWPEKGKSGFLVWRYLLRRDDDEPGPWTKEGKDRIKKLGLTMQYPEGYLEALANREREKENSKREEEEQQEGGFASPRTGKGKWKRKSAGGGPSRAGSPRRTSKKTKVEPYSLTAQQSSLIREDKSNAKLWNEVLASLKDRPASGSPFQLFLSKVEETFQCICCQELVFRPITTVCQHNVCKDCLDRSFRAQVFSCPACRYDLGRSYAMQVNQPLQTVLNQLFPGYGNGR
MBD2 DNA inh: blocks human MBD2 binding to methylated DNA; Q9UBB5; TR-FRET, MBD2 binding to methylated oligonucleotide; inhibition, % at 4.4 µM; 0.31% of 370,000 active; in the data active means inhibition above about 13%
Beta2AR agonist: human beta-2 adrenergic receptor agonism by FAP; response, % (no concentration beside the values); Am2.2-beta2AR cells, FAP receptor internalization, flow cytometry; P07550; AID 504454; 0.43% of 340,000 active;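 active means response above a set limit, near 3 SD of response in nonfluorescent compounds, cut at about 42% in these data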
Rin1 Abl inh: human Rin1-Abl interaction inhibition. AID 588664. inhibition, % at 7.35 µM. 0.4% of 360,000 active. TR-FRET Rin1/Abl binding, biochemical; in the data active means inhibition above about 5%, passing the limit was not always enough
Arrestin-AP2 inh: blocks beta-arrestin peptide binding to AP2 adaptin; FITC-arrestin peptide / GST-AP2 beads, flow cytometry; AP2 beta2 appendage carries R879A mutation; inhibition, % at 10 µM; 0.31% of 340,000 active;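 active means inhibition above a set limit, near 3 SD of compounds lacking own fluorescence, cut at about 54% in these data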;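 further: plate controls were DMSO wells for no effect and 5 µM unlabelled arrestin peptide for full effect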
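test system = AP2 appendage R879A on GSH beads | buffer or medium = PBS plus Tween 20 (0.05%) and BSA (0.1%) | incubation = 12 min plus 1 h, RT | detection = bead flow cytometry, FITC channel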
Starred values were filed as active, the others as inactive; / = not tested or not shown.

SMILES	ABHD5 PLIN5 PPI	UHRF1 binding	MBD2 DNA inh	Beta2AR agonist	Rin1 Abl inh	Arrestin-AP2 inh
COc1ccc(-c2nc3c4ccccc4ccn3c2Cc2cccc(Cl)c2)cc1OC	6	23*	5	/	4	/
N#C/C(=C/c1cccc([N+](=O)[O-])c1)C(=O)Nc1ccccc1O	2	-3	1	57*	4	13
O=C(OCn1nnc2ccccc2c1=O)c1ccc(F)c(S(=O)(=O)N2CCOCC2)c1	2	73*	2	/	0	/
CCOC(=O)C1CCN(S(=O)(=O)c2c(Cl)ccc3nonc23)CC1	15	0	-2	79*	4	3
COC(=O)C1CN(C2CCCC2)CCS(=O)(=O)N1Cc1cn(Cc2ccc(C)cc2)nn1 (centres undefined)	/	4	-2	/	/	/
CNC[C@@H](CC1CCCCC1)NC[C@H](CC(C)C)NCCc1cccc(C(F)(F)F)c1	17	2	2	43*	4	33
O=C(CSc1ccc(Cl)cc1)N1CCN(c2ccc(Cl)cc2[N+](=O)[O-])CC1	1	22*	0	2	2	27
O=S(=O)(c1ccccc1F)N1CCC(c2nc3ccccc3o2)CC1	/	-1	0	/	/	/
COc1ccc(NC(=O)CSc2nnc(-c3ccco3)n2N)cc1Cl	5	22*	-1	-6	6	28
CS(=O)(=O)N1CCN(c2ccccc2NC(=O)CSc2ccc(Cl)cc2)CC1	1	1	-2	0	-1	0
Cc1ccc(Cn2cc(CN3[C@H](Cc4ccccc4)COc4cc(Br)ccc4S3(=O)=O)nn2)cc1	/	-1	-1	/	/	/
O=[N+]([O-])c1cccnc1S(=O)(=O)c1ccccc1	22*	-3	-3	1	1	-8
COC(=O)[C@]12C[C@H](CC(=O)NCCCN3CCCC3=O)C(=O)N(Cc3ccc(Cl)cc3Cl)C1=C[C@H](C(C)(C)C)O[C@@H]2C	/	-1	-1	/	/	/
C#CCOCCOCCOCCNc1nc(N2CCN(C(=O)CCCCCCCCCCNC(=O)[C@H](CCCCN)n3cc(C)nn3)CC2)nc(N2CCN(C(=O)CCCCCCCCCCNC(=O)[C@H](CCCCN)n3cc(CCCC(=O)O)nn3)CC2)n1	7	/	/	16	3	-9
CN(Cc1ccccc1)C(=O)OCc1cn(Cc2ccc(F)c(F)c2)nn1	/	2	2	/	/	/
CC(=O)NC(c1cccs1)c1cc([N+](=O)[O-])c2cccnc2c1O (centres undefined)	3	-11	-18	-5	17*	/
CC1COCC(C)N1C1=C(Cl)C(=O)c2ccccc2C1=O (centres undefined)	-49	-10	-14	81*	-2	29
CC1CCc2c(sc3nc(C(C)(C)C)nc(N4CCN(C(=O)CCl)CC4)c23)C1 (centres undefined)	18	9	1	50*	1	-1
COc1cc(NC(=O)c2noc3c2CCC3)c(OC)cc1Cl	-4	28*	0	6	1	0
COc1ccccc1-c1nnc(SCC(=O)NCc2c(C)c(Cl)cc(C(C)C)c2O)o1	-2	43*	0	-10	2	4
CC(C)COc1ccc(C(=O)N/N=C/c2ccoc2)cc1	4	30*	-2	-5	1	5
Cc1ccc(C(=O)Cn2nnc(-c3ccccc3-n3cnnn3)n2)cc1	0	6	1	-1	3	18
c1ccc(Cc2nnc(-c3ccccc3)o2)cc1	7	-3	2	2	-2	27
O=C(CSc1nnc(-c2cccs2)n1Cc1ccco1)Nc1ccc(OCc2ccccc2)cc1	/	1	-2	/	/	/
Cc1nn(CCC(=O)NNC(=O)Nc2ccc(F)cc2)c(C)c1[N+](=O)[O-]	/	2	-2	/	/	/
SMILES	ABHD5 PLIN5 PPI	UHRF1 binding	MBD2 DNA inh	Beta2AR agonist	Rin1 Abl inh	Arrestin-AP2 inh
CC1CCC2(CCC(=O)N2CCCOC(=O)c2ccccc2)CC1 (centres undefined)	/	-2	0	/	/	/
CCOc1ccc(/C=N/Nc2ccccn2)cc1OC	0	47*	-2	2	-9	-9
O=C(O)c1ccc(C(=O)c2ccc3c(c2)C(=O)N(CCO)C3=O)cc1	0	22*	11	-3	-7	3
C=CCN1C(=O)[C@@H](CC(=O)N2CCN(C(=O)C3CC3)CC2)[C@]2(C(=O)OCC)CCCCC/C=C/12	/	0	5	/	/	/
COc1ccc(OC)c(NC(=O)COC(=O)CCS(=O)(=O)c2ccc(Cl)cc2)c1	5	21*	4	2	3	0
CN1[C@H](Cc2ccccc2)COc2cccc(N3CCCC3)c2S1(=O)=O	/	-2	4	/	/	/
CNC(=O)/C(C#N)=C/c1c(N(Cc2ccccc2)Cc2ccccc2)nc2c(C)cccn2c1=O	7	-6	-4	60*	-2	13
CC1=C(C(=O)N(C)C)CC(CC(=O)NCCCN(C)C)C(=O)N1CCCN1CCCC1=O (centres undefined)	11	24*	3	/	7	/
Cc1cc(Br)ccc1NC(=O)C1CSC2(C)CCC(=O)N12 (centres undefined)	-7	35*	0	-2	-2	-2
CC1C(c2ccccc2)C(C#N)(C#N)C2(C#N)C(=O)NC1(N)C2C (centres undefined)	1	23*	6	8	-4	2
C[C@H]1C2CC(OC(=O)NCCCc3ccccc3)C(C2)[C@H]2CCCCN21 (some centres undefined)	/	0	2	/	/	/
Nc1c(C(=O)Nc2ccccc2F)sc2nc(-c3ccco3)ccc12	17	2	-2	10	0	30
CC(=O)N1CCOc2cc(S(=O)(=O)NC(C)c3ccccc3)c(Cl)cc21 (centres undefined)	-2	30*	-8	1	0	6
C[C@H]1[C@@H](NC(=O)c2ccc(C(C)(C)C)cc2)CC[C@@]23CCCN2C(=O)CCC[C@@H]13	/	2	-3	/	/	/
COc1ccc([N+](=O)[O-])c(S(=O)(=O)c2ccc(Cl)cc2)n1	39*	-4	0	41	1	2
COc1ccccc1CNC(=O)N1CCN(Cc2nc3ccccc3c(=O)[nH]2)CC1	/	1	5	/	/	/
CCOc1ccc(-n2c(SCC(=O)Nc3ccc4cn[nH]c4c3)nnc2-c2ccc(C(C)(C)C)cc2)cc1	/	0	-1	/	/	/
CCOC(=O)[C@@]12CCCC3=C1N(CCC3)C(=O)[C@H]2CC(=O)NCCCOC	/	-2	-6	/	/	/
CC(=O)NC(C)C(=O)N1CCCC1C(=O)N1CCCC1C(=O)NC(C)C(=O)NC1C(=O)NC(CC(C)C)C(=O)NC2CCCCNC(=O)CCC(C(=O)NC(Cc3ccc(O)cc3)C(=O)O)NC(=O)C3CCC(=O)OCC(NC(=O)C4CCCN4C(=O)C(Cc4c[nH]c5ccccc45)NC2=O)C(=O)NC(CC(=O)OC1C)C(=O)NC(Cc1c[nH]c2ccccc12)C(=O)N3 (centres undefined)	/	-10	10	/	/	/
COc1cc(O)c([C@@H](CC(=O)N2CC(C)CC(C)C2)c2ccc3c(c2)OCO3)c(OC)c1 (some centres undefined)	/	-3	1	/	/	/
CC(C)C[C@H]1CN([C@@H](CC(C)C)CN2CCC[C@@H]2CN2C(=S)NC[C@@H]2Cc2ccc(O)cc2)C(=S)N1CCc1ccccc1	0	0	-6	/	0	/
CC1CN(Cc2cc(=O)n3ccsc3n2)CC(C)O1 (centres undefined)	7	21*	11	-2	-1	18
CCC(CC)NC(=O)O[C@H]1CC[C@@]23CCCN2C(=O)CCC[C@H]3C1	/	1	4	/	/	/
CCn1cc(CN2CCC(C(=O)Nc3cccc(-c4cccc(F)c4)c3)CC2)cn1	1	-1	-3	30	1	2

Bioassay records: PubChem BioAssay, several laboratories
